From PMC11164251 (International journal of biological macromolecules, 2023)
Residue numbers refer to the chain shown, from its start. Where two headings read alike, the source gives them in different places. Peptide text beside a SMILES is read from it.

Columns and labels:
HsTFIIS LW domain [1] = target: HsTFIIS LW domain (Homo sapiens, UniProt P23193, I70A); experiment: ITC of HsLeo1 peptides with the HsTFIIS LW domain; type: binding; conditions: HsTFIIS1–96 LW mutant I70A, pH 7.4, 200 mM NaCl, 25 °C
How it was run: (§1)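 Recombinant N-His-tagged LW domain (wild type or point mutant), expressed in E. coli BL21 (DE3) (0.5 mM IPTG, 16 °C, 20 h) and purified by Ni-NTA, gel filtration and ion exchange. ITC: 50 uM protein in cell, 1mM synthetic Leo1 peptides in syringe, 16 × 2 μl injections at 120 s intervals. Buffer: 25 mM Tris, 200 mM NaCl, 1 mM EDTA, 1 % glycerol, pH 7.4, 25 °C. Peptide-into-buffer heat of dilution subtracted.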

HsTFIIS LW domain [2] = experiment: ITC of HsLeo1 peptides with the HsTFIIS LW domain; type: binding, Homo sapiens; conditions: HsTFIIS LW domain mutant printed as W339A
How it was run: as §1

HsTFIIS LW domain [3] = target: HsTFIIS LW domain (Homo sapiens, UniProt P23193, W73A); experiment: ITC of HsLeo1 peptides with the HsTFIIS LW domain; type: binding; conditions: HsTFIIS1–96 LW mutant W73A, pH 7.4, 200 mM NaCl, 25 °C
How it was run: as §1

HsTFIIS LW domain [4] = target: HsTFIIS LW domain (Homo sapiens, UniProt P23193); experiment: ITC of HsLeo1 peptides with the HsTFIIS LW domain; type: binding; conditions: pH 7.4, 25 °C
How it was run: as §1

HsTFIIS LW domain [5] = target: HsTFIIS LW domain (Homo sapiens, UniProt P23193, K67A); experiment: ITC of HsLeo1 peptides with the HsTFIIS LW domain; type: binding; conditions: HsTFIIS1–96 LW mutant K67A, pH 7.4, 200 mM NaCl, 25 °C
How it was run: as §1

HsTFIIS LW domain [6] = target: HsTFIIS LW domain (Homo sapiens, UniProt P23193, L41A); experiment: ITC of HsLeo1 peptides with the HsTFIIS LW domain; type: binding; conditions: HsTFIIS1–96 LW mutant L41A, pH 7.4, 200 mM NaCl, 25 °C
How it was run: as §1

[7] = target: TbTFIIS2–2 LW domain (residue 251–359) F340A (T. brucei); experiment: ITC
[8] = target: TbTFIIS2–2 LW domain (residue 251–359) L336A (T. brucei); experiment: ITC
ScTFIIS LW domain [9] = target: ScTFIIS LW domain (Saccharomyces cerevisiae, UniProt P07273, I69A); type: binding; conditions: ScTFIIS1–81 LW mutant I69A, pH 7.4, 25 °C
ScTFIIS LW domain [10] = target: ScTFIIS LW domain (Saccharomyces cerevisiae, UniProt P07273); type: binding
ScTFIIS LW domain [11] = target: ScTFIIS LW domain (Saccharomyces cerevisiae, UniProt P07273, L41A); type: binding; conditions: ScTFIIS1–81 LW mutant L41A, pH 7.4, 25 °C
ScTFIIS LW domain [12] = target: ScTFIIS LW domain (Saccharomyces cerevisiae, UniProt P07273, K66A); type: binding; conditions: ScTFIIS1–81 LW mutant K66A, pH 7.4, 25 °C
ScTFIIS LW domain [13] = target: ScTFIIS LW domain (Saccharomyces cerevisiae, UniProt P07273, W72A); type: binding; conditions: ScTFIIS1–81 LW mutant W72A; ITC, pH 7.4, 200 mM NaCl, 25 °C
[14] = target: HsTFIIS LW domain (residue 1–96), wild type (H. sapiens, UniProt P23193 1-96); experiment: ITC
[15] = target: HsTFIIS LW domain without the C-terminus (residue 1–78) (H. sapiens, UniProt P23193 1-78); experiment: ITC
[16] = target: T1, ScTFIIS LW domain, longer version (residue 1–93) (S. cerevisiae, UniProt P07273 1-93); experiment: ITC
T1 sequence (looked up): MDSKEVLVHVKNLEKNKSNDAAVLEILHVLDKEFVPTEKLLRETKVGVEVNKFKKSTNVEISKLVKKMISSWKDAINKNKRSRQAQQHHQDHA

[17] = target: T2, ScTFIIS LW domain (residue 1–81) L41A (S. cerevisiae, UniProt P07273 1-81, L41A); experiment: ITC
T2 sequence (looked up): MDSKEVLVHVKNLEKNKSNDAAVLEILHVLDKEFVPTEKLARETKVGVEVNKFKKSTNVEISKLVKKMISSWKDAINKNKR

[18] = target: T3, ScTFIIS LW domain (residue 1–81), wild type (S. cerevisiae, UniProt P07273 1-81); experiment: ITC
T3 sequence (looked up): T2 sequence (looked up) with A41L

[19] = target: T4, ScTFIIS LW domain (residue 1–81) K66A (S. cerevisiae, UniProt P07273 1-81, K66A); experiment: ITC
T4 sequence (looked up): T2 sequence (looked up) with A41L, K66A

[20] = target: T5, ScTFIIS LW domain (residue 1–81) I69A (S. cerevisiae, UniProt P07273 1-81, I69A); experiment: ITC
T5 sequence (looked up): T2 sequence (looked up) with A41L, I69A

[21] = target: HsTFIIS LW domain (residue 1–96) K67A (H. sapiens, UniProt P23193 1-96, K67A); experiment: ITC

## CC(C)C[C@H](NC(=O)[C@H](CCC(=O)O)NC(=O)[C@H](CCCCN)NC(=O)[C@H](CC(N)=O)NC(=O)[C@H](CO)NC(=O)[C@@H]1CCCN1C(=O)[C@@H](N)CCC(N)=O)C(=O)N[C@@H](Cc1ccccc1)C(=O)NCC(=O)N[C@@H](CC(=O)O)C(=O)N[C@@H](CC(=O)O)C(=O)N[C@@H](CO)C(=O)N[C@@H](CCC(=O)O)C(=O)N[C@@H](CC(=O)O)C(=O)N[C@@H](CCC(=O)O)C(=O)NCC(=O)O [HsLeo1_55–70] (H-QPSNKELFGDDSEDEG-OH; N-terminus and C-terminus assumed)
HsTFIIS LW domain [1]
  Kd: no binding
HsTFIIS LW domain [2]
  binding (ITC), result in words: abolishes the interactions
HsTFIIS LW domain [3]
  Kd: no binding
HsTFIIS LW domain [4]; HsTFIIS1–78 LW
  N (ITC binding stoichiometry): 1.00
HsTFIIS LW domain [4]; wild type HsTFIIS1–96 LW
  N (ITC binding stoichiometry): 0.96
HsTFIIS LW domain [5]
  Kd: weak binding
HsTFIIS LW domain [6]
  Kd: no binding

## TbLeo1 peptide (residue 71–86) containing the LFG motif
[7]
  Kd: 9.33 µM
[8]
  Kd: 1.11 µM

## CC(C)C[C@H](NC(=O)[C@H](CCC(=O)O)NC(=O)[C@H](C)NC(=O)[C@H](CC(=O)O)NC(=O)[C@H](CCC(=O)O)NC(=O)[C@@H](N)CCC(=O)O)C(=O)N[C@@H](CC(=O)O)C(=O)N[C@@H](CC(=O)O)C(=O)N[C@@H](CC(C)C)C(=O)N[C@@H](Cc1ccccc1)C(=O)NCC(=O)N[C@@H](CC(=O)O)C(=O)N[C@@H](CC(=O)O)C(=O)N[C@@H](CC(N)=O)C(=O)N[C@@H](CC(=O)O)C(=O)O [ScLeo1_54–68] (H-EEDAELDDLFGDDND-OH; N-terminus and C-terminus assumed)
ScTFIIS LW domain [9]
  N (ITC binding stoichiometry): 0.99
ScTFIIS LW domain [10]; ScTFIIS LW1–93, pH 7.4, 25 °C
  N (ITC binding stoichiometry): 1.04
ScTFIIS LW domain [10]; wild type ScTFIIS1–81 LW, pH 7.4, 25 °C
  N (ITC binding stoichiometry): 1.00
ScTFIIS LW domain [11]
  N (ITC binding stoichiometry): 1.03
ScTFIIS LW domain [12]
  N (ITC binding stoichiometry): 0.95
ScTFIIS LW domain [13]
  Kd: weak binding

## QPSNKELFGDDSEDEG (peptide, UniProt Q8WVC0 55-70, looked up) [HsLeo1 peptide (residue 55–70) containing an LFG motif]
[14]
  Kd: 44 µM
  stoichiometry N: 0.96
[15]
  Kd: 57.6 µM
  stoichiometry N: 1

## EEDAELDDLFGDDND (peptide, UniProt P38439 54-68, looked up) [ScLeo1 peptide (residue 54–68) containing the LFG motif]
[16]
  Kd: 1.39 µM
  stoichiometry N: 1.04
[17]
  Kd: 37 µM
  stoichiometry N: 1.03
[18]
  Kd: 3.3 µM
  stoichiometry N: 1
[19]
  Kd: 5.1 µM
  stoichiometry N: 0.95
[20]
  Kd: 44 µM
  stoichiometry N: 0.99

## ADMEDLFGSDADSEA (peptide, UniProt Q8WVC0 2-16, looked up) [HsLeo1 peptide (residue 2–16) containing an LFG motif]
[21]
  stoichiometry N: 1
[14]
  stoichiometry N: 1
[15]
  stoichiometry N: 1
